Holding throughout (assay type): functional
Assay [1] has as its system Mycobacterium tuberculosis. In words: Antimicrobial activity against rifampin-resistant Mycobacterium tuberculosis H37Rv SRI 1367 assessed as growth inhibition after 7 days by broth microdilution assay. The conditions noted are these: H37Rv SRI 1367, 168 h. The procedure, abridged: (§1)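 Broth microdilution per CLSI in Middlebrook 7H9 + OADC; ten two-fold dilutions; inoculum targeted 1.0 × 10^6 CFU/mL M. tuberculosis; 37 °C, ~90% humidity, 7 days. Wells scored visually for turbidity, partial or complete clearing; MIC = lowest concentration visually inhibiting growth; percent inhibition at the MIC also recorded. Duplicates; rifampin or isoniazid positive control, medium-only and organism-only controls.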

Assay [2] has as its system Mycobacterium tuberculosis. In words: Antimicrobial activity against rifampin-resistant Mycobacterium tuberculosis H37Rv SRI 1367 assessed as growth inhibition at MIC after 7 days by broth microdilution assay relative to control. The procedure, abridged:
as §1
Background: In broth dilution the organism is exposed to a series of concentrations in liquid medium.

The test system of assay [3] is Mycobacterium tuberculosis. Description: Antimicrobial activity against isoniazid-resistant Mycobacterium tuberculosis H37Rv SRI 1369 assessed as growth inhibition after 7 days by broth microdilution assay. The note with it: H37Rv SRI 1369, 168 h. The procedure, abridged: as §1
Assay [4] has as its system Mycobacterium tuberculosis. Description: Antimicrobial activity against ofloxacin-resistant Mycobacterium tuberculosis H37Rv SRI 4000 assessed as growth inhibition after 7 days by broth microdilution assay. The conditions noted are these: H37Rv SRI 4000, 168 h. The procedure, abridged: as §1
The test system of assay [5] is Mycobacterium tuberculosis. In words: Antimicrobial activity against isoniazid-resistant Mycobacterium tuberculosis H37Rv SRI 1369 assessed as growth inhibition at MIC after 7 days by broth microdilution assay relative to control. The procedure, abridged: as §1
Assay [6] deals with Mycobacterium tuberculosis. In words: Antimicrobial activity against ofloxacin-resistant Mycobacterium tuberculosis H37Rv SRI 4000 assessed as growth inhibition at MIC after 7 days by broth microdilution assay relative to control. The procedure, abridged:
as §1

Structures are written as SMILES. In brackets after ≈: the same amount, converted by molar mass.

Broadly, the MIC is the lowest concentration found to suppress growth. Take `Clc1ccc2nc3c(c(-c4ccccc4)c2c1)CCC3`: the figures for the MIC in assay [1], in assay [3] and in assay [4] were 6.25 µg/mL (≈ 22.3 µM), 6.25 µg/mL (≈ 22.3 µM) and 12.5 µg/mL (≈ 44.7 µM), respectively. In addition, the “growth inhibition (GI)” value in assay [2] is on record as 83%; in assay [5], 69%; in assay [6], 81%.
`NNC(=O)c1ccncc1` [ISONIAZID]: in assay [1], the MIC is 0.02 µg/mL (≈ 0.146 µM). Moreover, the “growth inhibition (GI)” value in assay [2] came to 85%.
In the case of `CO[C@H]1/C=C/O[C@@]2(C)Oc3c(C)c(O)c4c(O)c(c(/C=N/N5CCN(C)CC5)c(O)c4c3C2=O)NC(=O)/C(C)=C\C=C\[C@H](C)[C@H](O)[C@@H](C)[C@@H](O)[C@@H](C)[C@H](OC(C)=O)[C@@H]1C` [RIFAMPIN], the MIC in assay [3] is 0.02 µg/mL (≈ 0.0243 µM); in assay [4], 1.56 µg/mL (≈ 1.9 µM). The “growth inhibition (GI)” value amounted to 74% in assay [5] and 71% in assay [6].
On to `O=[N+]([O-])c1ccc2nc3c(c(-c4ccccc4)c2c1)CCCCC3`, for which the minimal inhibitory concentration (MIC) in assay [1], in assay [3] and in assay [4] was 37.5 µg/mL (≈ 118 µM) throughout. The “growth inhibition (GI)” value in assay [2] was determined as 72%; in assay [5] it was 52%; in assay [6] it was 70%.
As for `O=[N+]([O-])c1ccc2nc3c(c(-c4ccccc4)c2c1)CCCC3`, the MIC in assay [1] turned out to be 3.12 µg/mL (≈ 10.3 µM); in assay [3], 6.25 µg/mL (≈ 20.5 µM); in assay [4] it was 3.12 µg/mL (≈ 10.3 µM). The “growth inhibition (GI)” value in assay [2] was found to be 69%; in assay [5], 41%; in assay [6], 50%.

Source of the values: ChEMBL document CHEMBL3112573, “Design, synthesis and evaluation of acridine and fused-quinoline derivatives as potential anti-tuberculosis agents” (Eur J Med Chem, 2014).
